Bioassay records from PubChem.
C2C12 statin: suppressors of statin myotoxicity in C2C12 myotubes, primary screen, cell-based, single point, plate reader | AID 602340, 2012 | rescue of ATP level, % at 7.49 µM | C2C12 myotubes + simvastatin, ATP luminescence, 48 h; scaled: DMSO 0, geranylgeraniol control 100 | 0.78% of 330,000 active;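 active = mean ATP rescue above about 67%, or every replicate alone reaching that limit, limit read from the data, passing the limit was not always enough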;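 also: myotubes were challenged with 10 µM simvastatin during compound exposure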
DENV2 CPE rescue: inhibitors of DENV2 cytopathic effect, primary screen, cell-based, plate reader, single concentration. DENV2-infected cells, cytopathic effect rescue. CPE inhibition, % at 9.99 µM. 1.7% of 350,000 active. AID 651640, 2012; in the data active = CPE inhibition above about 20%, passing the limit was not always enough; tested in BHK-21 cells
E-selectin induc: E-selectin induction in HUVECs, primary screen, imaging, HUVEC, immunofluorescence imaging, single point | P16581 | normalized: neutral wells 0, TNF-alpha wells 100 | activation, % at 7.58 µM | 0.37% of 260,000 active | AID 686992, 2013;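 active = mean E-selectin-positive cell signal at least 10% of the positive control, reached in at least 60% of replicates, without over 20% cell loss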
Target sequence (P16581 whole entry, looked up): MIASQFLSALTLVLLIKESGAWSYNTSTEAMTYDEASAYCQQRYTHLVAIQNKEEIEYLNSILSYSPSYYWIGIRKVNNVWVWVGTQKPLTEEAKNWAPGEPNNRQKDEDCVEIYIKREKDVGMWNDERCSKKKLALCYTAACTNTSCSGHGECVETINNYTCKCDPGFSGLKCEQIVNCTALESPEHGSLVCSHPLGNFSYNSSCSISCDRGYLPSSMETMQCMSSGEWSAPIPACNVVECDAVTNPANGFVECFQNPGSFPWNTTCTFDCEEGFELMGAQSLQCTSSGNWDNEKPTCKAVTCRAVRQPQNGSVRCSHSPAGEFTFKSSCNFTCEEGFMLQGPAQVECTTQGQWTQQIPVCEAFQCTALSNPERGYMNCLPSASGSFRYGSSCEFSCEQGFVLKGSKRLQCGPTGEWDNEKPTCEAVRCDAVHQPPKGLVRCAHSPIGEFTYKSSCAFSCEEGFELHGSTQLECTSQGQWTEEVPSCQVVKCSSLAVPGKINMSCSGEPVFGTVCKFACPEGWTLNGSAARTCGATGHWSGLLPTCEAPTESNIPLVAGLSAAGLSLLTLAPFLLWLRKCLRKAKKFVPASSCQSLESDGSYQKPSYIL
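Read-out basis: % PE-positive cells; Test system: HUVEC primary endothelial cells; Technique: immunofluorescence imaging; Dosing: single-point compound dose.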
Each line names hits and unclear results; the compound was inactive in the other large screens; ! = a repeat was not active. The list is not random: actives were taken first. Their share in the collection is about 2.2%.

CS(=O)(=O)N1CCN(C(=O)c2cc(-c3ccccc3)nc3ccccc23)CC1	none (no result: DENV2 CPE rescue, E-selectin induc)
O=C(NNC(=O)c1ccccc1F)c1ccc(-c2ccccc2Cl)o1	DENV2 CPE rescue 21
C[C@@H](NC(=O)C[C@@H]1CC[C@H](NC(=O)C2CCOCC2)[C@@H](CO)O1)c1ccccc1	DENV2 CPE rescue inconclusive
CCC(C)c1cc(S(=O)(=O)N2CCOCC2)ccc1OC (configuration not stated)	C2C12 statin 82.4 (no result: DENV2 CPE rescue, E-selectin induc)
C[C@@H]1CCCCO[C@@H](CN(C)Cc2ccccc2)[C@@H](C)CN([C@@H](C)CO)C(=O)c2cc(NS(=O)(=O)c3ccc(F)cc3)ccc2O1	none (no result: C2C12 statin, E-selectin induc)
C[C@@H]1CN([C@H](C)CO)C(=O)c2cc(NC(=O)Cc3cn(C)c4ccccc34)ccc2O[C@H]1CN(C)S(=O)(=O)c1ccc(F)cc1	DENV2 CPE rescue 57.5!
O=c1c2ccccc2c(-c2n[nH]c(=S)o2)nn1Cc1ccccc1	none (no result: C2C12 statin, E-selectin induc)
Cc1ccc(NC(=O)Nc2ccc(S(N)(=O)=O)cc2)cc1	none (no result: C2C12 statin, E-selectin induc)
COc1ccc(NC(=O)Nc2cccc3c2O[C@H](CN(C)Cc2ccc(C(=O)Nc4ccccc4N)cc2)[C@H](C)CN([C@H](C)CO)C3=O)cc1	E-selectin induc 33.5 (no result: C2C12 statin)
CNc1cccc(-c2ccccc2CO)n1	DENV2 CPE rescue 30
Cn1c(=O)c(=O)n(C)c2cc(N3CCOCC3)c(NS(=O)(=O)c3ccc(F)c(Cl)c3)cc21	none (no result: C2C12 statin, E-selectin induc)
C[C@H](CO)N1C[C@H](C)[C@H](CN(C)C)Oc2ccc(NC(=O)Nc3ccccc3)cc2CC1=O	E-selectin induc 273.5
C[C@@H]1CN([C@@H](C)CO)C(=O)c2cccc(NS(C)(=O)=O)c2O[C@H]1CN(C)C	none
O=C(NCC[C@@H]1CC[C@@H](NC(=O)C2CCCC2)[C@@H](CO)O1)c1cc(Cl)cc(Cl)c1	DENV2 CPE rescue 21
O=C(O)/C=C/c1cccnc1	none
C[C@H](CO)N1C[C@H](C)[C@@H](CN(C)Cc2ccc(C(=O)O)cc2)OCc2ccccc2-c2c(n(C)c3ccccc23)C1=O	DENV2 CPE rescue inconclusive (no result: C2C12 statin)
C[C@H](O)C#Cc1cnc2c(c1)C(=O)N([C@@H](C)CO)C[C@H](C)[C@H](CN(C)Cc1cccc(F)c1)O2	none
C[C@H](NC(=O)C[C@@H]1C[C@H]2c3cc(NC(=O)CC4CC4)ccc3O[C@H]2[C@H](CO)O1)c1ccccc1	none
C[C@H](CO)N1C[C@H](C)[C@@H](CN(C)S(=O)(=O)c2ccccc2)OCCCC[C@H](C)Oc2ccc(NC(=O)CCCN(C)C)cc2C1=O	none (no result: C2C12 statin)
Cc1ccc(S(=O)(=O)N(CC(=O)O)Cc2ccco2)cc1	DENV2 CPE rescue 28 (no result: C2C12 statin, E-selectin induc)
C/C=C/c1ccc2c(c1)O[C@H](CN(C)C(=O)c1cccc(F)c1)[C@@H](C)CN([C@H](C)CO)S2(=O)=O	none
C[C@@H]1CN([C@H](C)CO)C(=O)c2cc(C3=CCCCC3)cnc2O[C@@H]1CN(C)C(=O)Cc1cccnc1	DENV2 CPE rescue 56.0
CC(C)NC(=O)Nc1ccc2c(c1)CC(=O)N([C@H](C)CO)C[C@@H](C)[C@H](CN(C)C(=O)Nc1cccc3ccccc13)O2	none (no result: E-selectin induc)
O=C(NC[C@@H]1N[C@@H](CO)[C@H]1c1ccc(C2=CCCCC2)cc1)c1ccccc1	none
COc1ccccc1NC(=O)N1CC(=O)N2[C@@H](CO)[C@@H](c3ccc(C#Cc4ccc(F)cc4)cc3)[C@@H]2C1	none (no result: C2C12 statin)
CCC/C(=C1/c2ccccc2C(=O)N1c1ccccc1)c1cnc(OC)nc1	DENV2 CPE rescue inconclusive
COc1ccccc1N(CC(=O)Nc1ccc2c(c1)OCCO2)S(C)(=O)=O	C2C12 statin 121.9 (no result: DENV2 CPE rescue, E-selectin induc)
C[C@@H]1CN([C@H](C)CO)C(=O)c2cc(NS(=O)(=O)c3cn(C)cn3)ccc2O[C@H]1CN(C)S(=O)(=O)c1ccc(F)cc1	none
Cc1ccc(C(=O)NC(=S)c2c(C)cc3ccccn23)cc1	DENV2 CPE rescue 84.8
C[C@H]1CN([C@@H](C)CO)C(=O)c2cc(C3=CCCC3)cnc2O[C@H]1CN(C)C	none
C[C@H](CO)N1C[C@H](C)[C@@H](CN(C)C(=O)Cc2ccccc2)OCc2ccccc2-c2ccccc2C1=O	none
Cn1c(=N)n(CC(=O)c2ccc(F)cc2)c2ccccc21	none
C[C@@H]1CN([C@H](C)CO)C(=O)c2cc(NS(=O)(=O)c3ccccc3)ccc2O[C@@H]1CN(C)C(=O)Nc1ccc(F)cc1	none
O=C(CN1CCN(S(=O)(=O)c2ccc(F)cc2)CC1)NC1CCCC1	none
O=C(C[C@@H]1C=C[C@@H](NC(=O)c2cccnc2)[C@@H](CO)O1)NCc1ccc(Cl)c(Cl)c1	none
COc1ccc(S(=O)(=O)N2CCC3CC2c2cc(-c4ccc5c(c4)OCO5)ccc23)cc1 (configuration not stated)	DENV2 CPE rescue 88.7
